Experimental data published in ChEMBL document CHEMBL1208725, “Prostaglandin phospholipid conjugates with unusual biophysical and cytotoxic properties” (Bioorg Med Chem Lett, 2010).
pIC50: −log10 of the molar value. Active and inactive are the calls of the source. No cut-off for these calls is given here.

How the values were obtained:
[1] = system: secretory phospholipase A2; assay: Chemical stability of the compound in presence of snake venom secretory phospholipase A2 after 48 hrs by MALDI-TOF MS analysis; format: physicochemical; conditions: read-out: Stability
Outline: (§1)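 Formulated lipid suspensions (extruded through a 100 nm filter) were incubated with purified snake venom sPLA₂ (Agkistrodon piscivorus piscivorus and Naja mossambica mossambica) with stirring at 37 °C. Samples were taken at 2, 24 and 48 h for MALDI-TOF MS. The matrix was DHB and CF₃COONa in methanol with DPPG as internal standard. Hydrolysis was estimated as conversion of the conjugate.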

HT-29 [2] = assay: Cytotoxicity against human HT-29 cells after 24 hrs by MTT assay; format: functional, cell-based; conditions: HT-29, 24 h
Outline: (§2)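 Colon cancer cells were incubated with the substances for 24 h. Viability was then read by MTT assay 48 h after incubation. IC₅₀ values are mean SD, n ≥ 3.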

HT-29 [3] = assay: Cytotoxicity against human HT-29 cells after 24 hrs by MTT assay in presence of snake venom secretory phospholipase A2; format: functional, cell-based; conditions: HT-29, 24 h
COLO 205 [4] = assay: Cytotoxicity against human COLO205 cells after 24 hrs by MTT assay; format: functional, cell-based; conditions: COLO 205, 24 h; outline: as §2
COLO 205 [5] = assay: Induction of apoptosis in human COLO205 cells at 20 uM; format: functional, cell-based
COLO 205 [6] = assay: Induction of apoptosis in human COLO205 cells assessed as complete cell death at 100 uM; format: functional, cell-based
[7] = Chemical stability of the compound in presence of snake venom secretory phospholipase A2 after 24 hrs by MALDI-TOF MS analysis; format: physicochemical; outline: as §1

Which results are given for `CCCCC/C=C/C=C1\C(=O)C=C[C@H]1C/C=C/CCCC(=O)O[C@H](COCCCCCCCCCCCCCCCCCC)COP(=O)(O)OC[C@@H](O)CO`?
remaining at 48 h [1]: 70%; pIC50 (HT-29 [2]): 5.22; pIC50 (HT-29 [3]): 5.66; pIC50 (COLO 205 [4]): 5.05; Activity (COLO 205 [5]): Active; Activity (COLO 205 [6]): Active

Which results are given for `CCCCC/C=C/C=C1\C(=O)C=C[C@@H]1C/C=C/CCCC(=O)O`?
pIC50 (HT-29 [2]): 5.80; pIC50 (COLO 205 [4]): 5.40

What does the source list for `CCCCC/C=C/C=C1\C(=O)C=C[C@H]1C/C=C/CCCC(=O)O[C@H](COC(=O)CCCCCCCCCCCCCCCCC)COP(=O)([O-])OC[C@@H](O)CO.[Na+]`?
Stability [7]: Unstable; pIC50 (HT-29 [2]): 4.49; pIC50 (HT-29 [3]): 5.19; pIC50 (COLO 205 [4]): 4.77; Activity (COLO 205 [5]): Active; Activity (COLO 205 [6]): Active
